ChEMBL document CHEMBL5724801, “EUbOPEN Chemogenomics Library - Multiplex” (2024)
Several values for one entry are separate records, joined by “and”; a condition that tells them apart may be missing. Equal entries are not always repeated.

tested on: Fibroblast; experiment: Multiplex assay against human fibroblast; type: toxicity, cell-based; conditions: 12 h, 1 µM, compound concentration 1 uM
Procedure, shortened: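 At seeding, live cells were stained with Hoechst33342, BioTracker Green Microtubule Cytoskeleton Dye, MitoTracker Red and Annexin V Alexa Fluor 680. After compound addition they were imaged on a CQ1 microscope at 37°C and 5% CO2, and CellPathfinder machine-learning gating sorted them into Hoechst high-intensity objects or normal cells, with normal cells further split into healthy, pyknosed or fragmented nuclei and pyknosed cells into mitotic or apoptotic. Tubulin, mitochondrial-mass and membrane-permeability phenotypes are given as per cents of cells with healthy nuclei.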

Compound	Population Apoptotic (%)	Population Fragmented Nuclei (%)	Population Healthy Nuclei (%)	Population Hoechst High Intensity Objects (%)	Population Membrane Permeable-Phenotype (%)	Population Mitochondria Different-Phenotype (%)	Population Mitotic Cells (%)	Population Normal (%)	Population Pyknosed Nuclei (%)	Population Tubulin-Different-Phenotype (%)
O=c1cccc2n1C[C@@H]1CNC[C@H]2C1 [CYTISINICLINE]	5.66% and 13.33%	10.05% and 5.19%	61.9% and 75.32%	0%	4.27% and 5.17%	5.98% and 6.9%	94.34% and 86.67%	100%	28.04% and 19.48%	11.11% and 12.93%
COc1cc(C(=O)N2CC[C@@H](O)[C@@H](N)C2)cc2nc(-c3cc4ccccc4n3CC3CC3)n(C)c12.Cl	21% and 48%	25% and 24%	62% and 44%	2% and 3%	0% and 10%	4% and 14%	78% and 51%	97% and 96%	12% and 31%	55% and 69%
CC[C@H](Nc1ncnc2[nH]cnc12)c1nc2cccc(F)c2c(=O)n1-c1ccccc1 [IDELALISIB]	12.5% and 30.56%	8.54% and 3.76%	58.94% and 76.88%	7.17% and 0%	3.45% and 2.8%	10.34% and 11.89%	87.5% and 69.44%	92.83% and 100%	32.52% and 19.35%	22.76% and 24.48%
CSCC[C@H](NC=O)C(=O)N[C@@H](CC(C)C)C(=O)N[C@@H](Cc1ccccc1)C(=O)O	–	18% and 29%	69% and 51%	–	–	3% and 4%	–	–	–	26% and 39%

same assay, conditions: 12 h, 1 µM, compound concentration 1 uM

Compound	Total Cell Count
O=c1cccc2n1C[C@@H]1CNC[C@H]2C1 [CYTISINICLINE]	189 and 154
COc1cc(C(=O)N2CC[C@@H](O)[C@@H](N)C2)cc2nc(-c3cc4ccccc4n3CC3CC3)n(C)c12.Cl	160 and 130
CC[C@H](Nc1ncnc2[nH]cnc12)c1nc2cccc(F)c2c(=O)n1-c1ccccc1 [IDELALISIB]	265 and 186
CSCC[C@H](NC=O)C(=O)N[C@@H](CC(C)C)C(=O)N[C@@H](Cc1ccccc1)C(=O)O	182 and 175

same assay, conditions: 12 h, 10 µM, compound concentration 10 uM

Compound	Population Apoptotic (%)	Population Fragmented Nuclei (%)	Population Healthy Nuclei (%)	Population Hoechst High Intensity Objects (%)	Population Membrane Permeable-Phenotype (%)	Population Mitochondria Different-Phenotype (%)	Population Mitotic Cells (%)	Population Normal (%)	Population Pyknosed Nuclei (%)	Population Tubulin-Different-Phenotype (%)
O=c1cccc2n1C[C@@H]1CNC[C@H]2C1 [CYTISINICLINE]	15.38% and 16.67%	13.5% and 4.41%	62.58% and 80.88%	0%	11.76% and 2.42%	9.8% and 7.27%	84.62% and 83.33%	100%	23.93% and 14.71%	20.59% and 20.61%
COc1cc(C(=O)N2CC[C@@H](O)[C@@H](N)C2)cc2nc(-c3cc4ccccc4n3CC3CC3)n(C)c12.Cl	60% and 48%	22% and 30%	57% and 44%	6% and 10%	0% and 2%	34% and 25%	40% and 51%	93% and 89%	19% and 25%	97% and 92%
CC[C@H](Nc1ncnc2[nH]cnc12)c1nc2cccc(F)c2c(=O)n1-c1ccccc1 [IDELALISIB]	7.84% and 18.6%	13.24% and 8.44%	63.47% and 72.44%	0%	11.51% and 11.04%	16.55% and 16.56%	92.16% and 81.4%	100%	23.29% and 19.11%	53.24% and 61.96%
CSCC[C@H](NC=O)C(=O)N[C@@H](CC(C)C)C(=O)N[C@@H](Cc1ccccc1)C(=O)O	–	27%	39%	38%	9%	5% and 3%	–	61%	–	24% and 35%

same assay, conditions: 12 h, 10 µM, compound concentration 10 uM

Compound	Total Cell Count
O=c1cccc2n1C[C@@H]1CNC[C@H]2C1 [CYTISINICLINE]	163 and 204
COc1cc(C(=O)N2CC[C@@H](O)[C@@H](N)C2)cc2nc(-c3cc4ccccc4n3CC3CC3)n(C)c12.Cl	271 and 179
CC[C@H](Nc1ncnc2[nH]cnc12)c1nc2cccc(F)c2c(=O)n1-c1ccccc1 [IDELALISIB]	219 and 225
CSCC[C@H](NC=O)C(=O)N[C@@H](CC(C)C)C(=O)N[C@@H](Cc1ccccc1)C(=O)O	112 and 315

same assay, conditions: 24 h, 1 µM, compound concentration 1 uM

Compound	Population Apoptotic (%)	Population Fragmented Nuclei (%)	Population Healthy Nuclei (%)	Population Hoechst High Intensity Objects (%)	Population Membrane Permeable-Phenotype (%)	Population Mitochondria Different-Phenotype (%)	Population Mitotic Cells (%)	Population Normal (%)	Population Pyknosed Nuclei (%)	Population Tubulin-Different-Phenotype (%)
O=c1cccc2n1C[C@@H]1CNC[C@H]2C1 [CYTISINICLINE]	10.81% and 26.67%	10.86% and 6.41%	72.4% and 83.97%	0%	3.12% and 3.05%	4.38% and 3.82%	89.19% and 73.33%	100%	16.74% and 9.62%	13.12% and 12.21%
COc1cc(C(=O)N2CC[C@@H](O)[C@@H](N)C2)cc2nc(-c3cc4ccccc4n3CC3CC3)n(C)c12.Cl	55% and 60%	24% and 31%	62% and 36%	3% and 4%	0% and 4%	–	45% and 39%	96% and 95%	13% and 31%	51% and 79%
CC[C@H](Nc1ncnc2[nH]cnc12)c1nc2cccc(F)c2c(=O)n1-c1ccccc1 [IDELALISIB]	12.5% and 29.41%	8.53% and 9.31%	69.77% and 82.35%	5.84% and 0%	6.11% and 1.79%	3.89% and 7.14%	87.5% and 70.59%	94.16% and 100%	21.71% and 8.33%	16.67% and 20.24%
CSCC[C@H](NC=O)C(=O)N[C@@H](CC(C)C)C(=O)N[C@@H](Cc1ccccc1)C(=O)O	–	35%	73% and 46%	7%	–	4% and 9%	–	92%	–	18% and 43%

same assay, conditions: 24 h, 1 µM, compound concentration 1 uM

Compound	Total Cell Count
O=c1cccc2n1C[C@@H]1CNC[C@H]2C1 [CYTISINICLINE]	221 and 156
COc1cc(C(=O)N2CC[C@@H](O)[C@@H](N)C2)cc2nc(-c3cc4ccccc4n3CC3CC3)n(C)c12.Cl	158 and 125
CC[C@H](Nc1ncnc2[nH]cnc12)c1nc2cccc(F)c2c(=O)n1-c1ccccc1 [IDELALISIB]	274 and 204
CSCC[C@H](NC=O)C(=O)N[C@@H](CC(C)C)C(=O)N[C@@H](Cc1ccccc1)C(=O)O	173 and 179

same assay, conditions: 24 h, 10 µM, compound concentration 10 uM

Compound	Population Apoptotic (%)	Population Fragmented Nuclei (%)	Population Healthy Nuclei (%)	Population Hoechst High Intensity Objects (%)	Population Membrane Permeable-Phenotype (%)	Population Mitochondria Different-Phenotype (%)	Population Mitotic Cells (%)	Population Normal (%)	Population Pyknosed Nuclei (%)	Population Tubulin-Different-Phenotype (%)
O=c1cccc2n1C[C@@H]1CNC[C@H]2C1 [CYTISINICLINE]	8% and 22.22%	9.26% and 6.16%	75.31% and 85.31%	0%	6.56% and 4.44%	5.74% and 5%	92% and 77.78%	100%	15.43% and 8.53%	20.49% and 23.33%
COc1cc(C(=O)N2CC[C@@H](O)[C@@H](N)C2)cc2nc(-c3cc4ccccc4n3CC3CC3)n(C)c12.Cl	73% and 62%	15% and 27%	68% and 54%	7% and 5%	0% and 3%	55% and 41%	26% and 37%	92% and 94%	16% and 17%	94% and 92%
CC[C@H](Nc1ncnc2[nH]cnc12)c1nc2cccc(F)c2c(=O)n1-c1ccccc1 [IDELALISIB]	8.33% and 21.88%	9.91% and 5.37%	73.87% and 79.02%	0%	9.15% and 6.79%	15.24% and 12.35%	91.67% and 78.12%	100%	16.22% and 15.61%	46.95% and 64.2%
CSCC[C@H](NC=O)C(=O)N[C@@H](CC(C)C)C(=O)N[C@@H](Cc1ccccc1)C(=O)O	–	19%	38%	32%	3%	7% and 10%	–	67%	–	25% and 47%

same assay, conditions: 24 h, 10 µM, compound concentration 10 uM

Compound	Total Cell Count
O=c1cccc2n1C[C@@H]1CNC[C@H]2C1 [CYTISINICLINE]	162 and 211
COc1cc(C(=O)N2CC[C@@H](O)[C@@H](N)C2)cc2nc(-c3cc4ccccc4n3CC3CC3)n(C)c12.Cl	274 and 174
CC[C@H](Nc1ncnc2[nH]cnc12)c1nc2cccc(F)c2c(=O)n1-c1ccccc1 [IDELALISIB]	222 and 205
CSCC[C@H](NC=O)C(=O)N[C@@H](CC(C)C)C(=O)N[C@@H](Cc1ccccc1)C(=O)O	107 and 230

same assay, conditions: 48 h, 1 µM, compound concentration 1 uM

Compound	Population Apoptotic (%)	Population Fragmented Nuclei (%)	Population Healthy Nuclei (%)	Population Hoechst High Intensity Objects (%)	Population Membrane Permeable-Phenotype (%)	Population Mitotic Cells (%)	Population Normal (%)	Population Pyknosed Nuclei (%)	Population Tubulin-Different-Phenotype (%)	Total Cell Count
O=c1cccc2n1C[C@@H]1CNC[C@H]2C1 [CYTISINICLINE]	26.67% and 22.22%	7.5% and 5.23%	86.25% and 83.01%	0%	0.48% and 1.57%	73.33% and 77.78%	100%	6.25% and 11.76%	3.38% and 7.09%	240 and 153
COc1cc(C(=O)N2CC[C@@H](O)[C@@H](N)C2)cc2nc(-c3cc4ccccc4n3CC3CC3)n(C)c12.Cl	80% and 64%	22% and 38%	67% and 41%	6% and 1%	0% and 3%	20% and 35%	93% and 98%	10% and 20%	44% and 80%	161 and 153
CC[C@H](Nc1ncnc2[nH]cnc12)c1nc2cccc(F)c2c(=O)n1-c1ccccc1 [IDELALISIB]	40.74% and 37.5%	8.52% and 5.13%	81.48% and 90.77%	7.22% and 0%	1.36% and 3.39%	59.26% and 62.5%	92.78% and 100%	10% and 4.1%	9.09% and 16.95%	291 and 195
CSCC[C@H](NC=O)C(=O)N[C@@H](CC(C)C)C(=O)N[C@@H](Cc1ccccc1)C(=O)O	–	16% and 36%	69% and 47%	–	–	–	–	–	21% and 54%	184 and 174

same assay, conditions: 48 h, 1 µM, compound concentration 1 uM

Compound	Population Mitochondria Different-Phenotype (%)
COc1cc(C(=O)N2CC[C@@H](O)[C@@H](N)C2)cc2nc(-c3cc4ccccc4n3CC3CC3)n(C)c12.Cl	8% and 16%
CC[C@H](Nc1ncnc2[nH]cnc12)c1nc2cccc(F)c2c(=O)n1-c1ccccc1 [IDELALISIB]	11.36% and 3.39%
CSCC[C@H](NC=O)C(=O)N[C@@H](CC(C)C)C(=O)N[C@@H](Cc1ccccc1)C(=O)O	1% and 8%

same assay, conditions: 48 h, 10 µM, compound concentration 10 uM

Compound	Population Apoptotic (%)	Population Fragmented Nuclei (%)	Population Healthy Nuclei (%)	Population Hoechst High Intensity Objects (%)	Population Membrane Permeable-Phenotype (%)	Population Mitotic Cells (%)	Population Normal (%)	Population Pyknosed Nuclei (%)	Population Tubulin-Different-Phenotype (%)	Total Cell Count
O=c1cccc2n1C[C@@H]1CNC[C@H]2C1 [CYTISINICLINE]	62.5% and 28.57%	8.67% and 8.44%	87.24% and 85.65%	0%	0% and 2.46%	37.5% and 71.43%	100%	4.08% and 5.91%	8.19% and 18.72%	196 and 237
COc1cc(C(=O)N2CC[C@@H](O)[C@@H](N)C2)cc2nc(-c3cc4ccccc4n3CC3CC3)n(C)c12.Cl	86%	20% and 32%	64% and 55%	8% and 4%	0%	13%	91% and 95%	15% and 11%	94%	256 and 193
CC[C@H](Nc1ncnc2[nH]cnc12)c1nc2cccc(F)c2c(=O)n1-c1ccccc1 [IDELALISIB]	25% and 23.81%	12.65% and 4.81%	82.45% and 85.1%	0%	3.96% and 10.73%	75% and 76.19%	100%	4.9% and 10.1%	30.2% and 57.06%	245 and 208
CSCC[C@H](NC=O)C(=O)N[C@@H](CC(C)C)C(=O)N[C@@H](Cc1ccccc1)C(=O)O	–	18%	44%	29%	4%	–	70%	–	24% and 47%	110 and 231

same assay, conditions: 48 h, 10 µM, compound concentration 10 uM

Compound	Population Mitochondria Different-Phenotype (%)
COc1cc(C(=O)N2CC[C@@H](O)[C@@H](N)C2)cc2nc(-c3cc4ccccc4n3CC3CC3)n(C)c12.Cl	62% and 36%
CC[C@H](Nc1ncnc2[nH]cnc12)c1nc2cccc(F)c2c(=O)n1-c1ccccc1 [IDELALISIB]	11.39% and 11.3%
CSCC[C@H](NC=O)C(=O)N[C@@H](CC(C)C)C(=O)N[C@@H](Cc1ccccc1)C(=O)O	4% and 1%
